# hERG rescue: shields human hERG channel from block by proarrhythmic agents | Q12809 | CHO-hERG, FluxOR thallium flux, dofetilide IC70 present | activation (rescue from dofetilide block), less the hit threshold, % at 10 µM | 0.51% of 310,000 active | AID 1511;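 active = activation above the mean of controls blocked by dofetilide plus 5 SD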;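 also: thallium influx through hERG after potassium depolarization seen as dye fluorescence rise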
# KCNQ1 inh: inhibitors of human KCNQ1 potassium channel; B-score at 10 µM; P51787; CHO-K1 KCNQ1, FluxOR thallium flux fluorescence; hits give high values; 1.3% of 310,000 active;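 active = compounds whose thallium flux B-score, printed positive for inhibition, exceeds three library SD while starting fluorescence stays within three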;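 also: channel opened by potassium depolarization with thallium stimulus after 20 min compound exposure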
# Target sequence (P51787 whole entry, looked up): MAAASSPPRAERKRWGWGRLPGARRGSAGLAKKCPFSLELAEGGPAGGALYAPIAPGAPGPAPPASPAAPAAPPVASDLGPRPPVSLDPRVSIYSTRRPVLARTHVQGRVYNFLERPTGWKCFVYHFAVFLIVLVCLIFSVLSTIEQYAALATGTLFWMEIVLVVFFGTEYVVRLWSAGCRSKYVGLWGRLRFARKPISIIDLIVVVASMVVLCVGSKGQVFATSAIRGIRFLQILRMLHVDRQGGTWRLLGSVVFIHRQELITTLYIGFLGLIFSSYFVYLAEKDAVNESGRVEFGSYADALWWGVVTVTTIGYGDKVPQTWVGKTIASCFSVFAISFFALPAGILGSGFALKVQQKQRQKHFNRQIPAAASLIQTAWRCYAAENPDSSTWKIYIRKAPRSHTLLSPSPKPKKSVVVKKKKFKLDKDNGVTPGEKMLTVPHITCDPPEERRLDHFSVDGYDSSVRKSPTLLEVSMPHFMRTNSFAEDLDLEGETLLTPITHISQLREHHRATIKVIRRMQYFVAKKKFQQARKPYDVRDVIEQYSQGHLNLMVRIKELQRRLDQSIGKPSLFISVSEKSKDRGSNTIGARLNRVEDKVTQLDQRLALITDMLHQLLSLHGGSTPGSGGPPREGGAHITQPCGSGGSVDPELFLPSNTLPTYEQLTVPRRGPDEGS
# KCNK3 inh: human KCNK3 channel inhibition, primary screen | AID 602410 | B-score at 10 µM | CHO-KCNK3 thallium flux, FluxOR fluorescence; hits give low values | 0.84% of 340,000 active;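 active = B-score under library mean minus 4 SD, starting fluorescence ratio at most library mean plus 5 SD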;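 also: more negative B-score means stronger inhibition of thallium flux through KCNK3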
# KCNK9 block: human KCNK9 channel inhibition; Q9NPC2; HEK293 KCNK9, FluxOR thallium flux fluorescence; hits give low values; B-score at 10 µM; 1.2% of 310,000 active; AID 488922;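 active = ratio B-score over 3 SD below the library mean, with starting fluorescence within 5 SD of its mean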;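 also: negative B-score means less thallium flux so channel inhibition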
# KCNQ1 act: potentiates or activates the human KCNQ1 potassium channel. CHO-K1 KCNQ1, thallium flux FluxOR fluorescence; hits give high values. B-score at 10 µM. 0.35% of 310,000 active. AID 2648;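 active = fluorescence ratio B-score, a plate-corrected score, at least three library SD, with initial intensity B-score within 5 SD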
#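 Medium – assay buffer, equal DMSO in all wells · Material – CHO-K1 cell line with stable KCNQ1 potassium channel expression · Signal – kinetic FluxOR thallium fluorescence, 10-s 1-Hz baseline, 110-s post-stimulus read · Compound – single concentration per compound, DMSO matched to controls · Schedule – 37 °C overnight plating, 90-min dark dye load, 20-min compound pretreatment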
# KCNK3 inh conf: human KCNK3 channel inhibition, confirmation assay; ratio percent of control, % at 10 µM; 99% of 2,400 active; shares compounds with KCNK3 inh; CHO-KCNK3 thallium flux, FluxOR fluorescence; 0% buffer, 100% carvedilol maximal block;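 active = ratio percent of control, averaged over triplicates, above buffer control mean plus 5 SD, cut at about 64% in these data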;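 also: ratio is the fluorescence rise from min to max over baseline after thallium stimulus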
# KCNK3 noninduced: activity in cells without induced KCNK3 expression; shares compounds with KCNK3 inh; non-induced KCNK3 parental cells, FluxOR thallium flux; hits give low values; thallium flux ratio (lower = more inhibition) at 10 µM; 40% of 2,400 active;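 active = thallium flux ratio, averaged over three wells, more than 5 SD below the buffer control mean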;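 also: host cells are CHO cells without KCNK3 induction; ratio is peak minus trough fluorescence over baseline then normalized to buffer controls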
# * hit, by the source's call; i = inactive; nt = no result given. Rows were chosen to be rich in hits. Some 3.1% of all compounds tested hit in one or more screens of this group.
SMILES,hERG rescue,KCNQ1 inh,KCNK3 inh,KCNK9 block,KCNQ1 act,KCNK3 inh conf,KCNK3 noninduced
CC(=O)Nc1ccccc1-c1nc2ccc(C(=O)N3CCN(c4cccc(C)c4)C(C)C3)cc2[nH]c1=O (centres undefined),-8,i,i,i,i,nt,nt
O=C(NCCc1csc(-c2ccccc2)n1)c1ccc(Br)o1,-19,i,-11*,i,i,92*,i
O=C(NC1CCN(Cc2ccccc2)CC1)c1ccccc1OCc1ccccc1Cl,-17,i,-11*,-7.8*,i,99*,i
CC(Cc1cccs1)NC(=O)Nc1ccccc1 (centres undefined),-6,i,-9*,i,i,90*,i
COc1ccc(S(=O)(=O)NCCSCc2ccccc2C)cc1Br,-10,i,-8.9*,i,i,126*,0.13*
O=C(Nc1ccc(Cl)cc1)N1CCC(c2nc(-c3ccccc3Cl)no2)CC1,-3,i,-8.7*,i,i,108*,0.14*
COc1ccc(Nc2nnc(-c3ccc(O)cc3)c3ccccc23)cc1,-14,i,-8.9*,i,i,98*,i
Cc1cccn2c(=O)c(/C=C(\C#N)S(=O)(=O)c3ccccc3)c(N3CCN(Cc4ccccc4)CC3)nc12,-17,i,-10*,i,i,108*,i
CCOC(=O)/C(C#N)=C/c1c(N2CCN(c3ccc(OC)cc3)CC2)nc2c(C)cccn2c1=O,-8,i,-12*,i,i,83*,0.15*
C=C1c2ccccc2NC(=S)N1Cc1ccc2c(c1)OCO2,-2,i,i,i,i,nt,nt
CCCCOc1ccc(-c2nnn(C(C)(C)C(=O)OC)n2)cc1,-9,i,-11*,-6.6*,i,96*,i
Cc1c(C(C)(C)C)s/c(=N/S(=O)(=O)c2ccccc2)n1C,-3,i,i,i,i,nt,nt
Cc1ccc2c(c1)C(C)CC(C)(C)N2C(=O)NC1CCCCC1 (centres undefined),-14,i,i,i,i,nt,nt
CCOC(=O)c1c(CN2CCNCC2)nc2ccc(Cl)cc2c1-c1ccccc1,nt,nt,i,nt,nt,nt,nt
CCOC(=O)c1ccc(S(=O)(=O)NC2CCC(C)CC2)cc1 (centres undefined),nt,nt,i,nt,nt,nt,nt
O=C(NCCC(c1ccccc1)c1ccccc1)c1ccc(Br)o1,-10,i,-9.7*,i,i,114*,i
Cc1ccc(S(=O)(=O)CCC(=O)c2cccc([N+](=O)[O-])c2)cc1,-26,i,-9.5*,i,i,114*,0.12*
Cc1ccccc1-c1nnn(Cc2ccc(F)cc2Cl)n1,-11,i,-9*,i,i,101*,i
Cc1cc(NC(=O)c2cc3ccccc3o2)ccc1NC(=O)c1ccccc1,-3,i,-10*,i,i,0,i
Cc1ccc(F)c(NC(=O)c2ccc(Cn3cc(Cl)cn3)cc2)c1,-10,i,i,i,i,nt,nt
CCC(C)(C)n1nnnc1C(c1ccccc1)N1CCc2ccccc2C1 (centres undefined),-13,i,-9.4*,i,i,110*,i
O=C(Oc1ccc2ccc(=O)oc2c1)c1ccccc1,-11,i,i,i,i,nt,nt
O=C(Nc1ccc(C(=O)Nc2ccccc2Cl)cc1)c1cccnc1,-11,i,i,i,i,nt,nt
CC1=CC2=NC(=O)/C(=C\c3cccn3CCOc3ccccc3C)C(=N)N2O1,-6,i,-8.9*,i,i,115*,0.16*
CSc1nc(N2CCN(Cc3ccc4c(c3)OCO4)CC2)c2ccccc2n1,-10,i,-13*,i,i,112*,i
SMILES,hERG rescue,KCNQ1 inh,KCNK3 inh,KCNK9 block,KCNQ1 act,KCNK3 inh conf,KCNK3 noninduced
COc1ccc(-c2csc(NC(=O)CSc3nc(C)cs3)n2)cc1,-8,i,i,i,i,nt,nt
CCC(CC)n1c(C)cc(=O)n1C(CC)CC,nt,nt,i,nt,nt,nt,nt
O=C(COC(=O)c1nc(Cl)ccc1Cl)Nc1ccccc1OC(F)F,-11,i,-9.6*,i,i,105*,i
COc1ccccc1Oc1ccc(S(=O)(=O)N2CCCCC2C)cc1 (centres undefined),-12,i,-12*,i,i,108*,0.16*
O=C(Nc1ccccc1)N(Cc1ccccc1)CC(O)C(F)(F)F (centres undefined),-12,i,i,i,i,nt,nt
COc1ccc(NC2c3ccccc3C(=O)N2c2cccnc2)cc1Cl (centres undefined),-14,i,-10*,i,i,117*,i
CC1(C)Cc2cccc(OCC(=O)N3CCN(S(=O)(=O)c4ccc(F)cc4)CC3)c2O1,-12,i,i,i,i,nt,nt
COc1ccc(OCC2CCNCC2)cc1,-3,i,i,i,i,nt,nt
Cc1cccc(-n2c(SCC(=O)N3CCCC3)nc3n[nH]c(C)c3c2=N)c1,-12,i,i,i,i,nt,nt
O=C(Cc1ccc(Br)cc1)Nc1cccc(S(=O)(=O)N2CCOCC2)c1,nt,nt,i,nt,nt,nt,nt
CN(CC(=O)c1c(N)n(C)c(=O)n(C)c1=O)c1ccccc1,-13,i,i,i,i,nt,nt
O=C(Nc1ccc2nc(-c3ccco3)[nH]c2c1)c1ccco1,-15,i,-8.9*,i,i,140*,i
Cc1sc2nc(C3CC3)nc(N3CCN(C(=O)c4ccc(Cl)cc4)CC3)c2c1C,-7,6*,-13*,i,i,96*,0.15*
CC(=O)c1ccc(OC(=O)c2cc3ccccc3oc2=O)cc1,-8,i,nt,i,i,nt,nt
Cn1c(SCc2ccc(Br)cc2)nc2ccccc2c1=O,-3,i,-9.5*,i,i,123*,0.13*
COC(=O)c1sccc1NC(=O)CC1C(=O)NCCN1C(=O)Nc1cc(Cl)ccc1OC (centres undefined),-8,i,-10*,i,i,91*,i
CCOC(=O)c1cc(C#N)c(SCC(=O)c2cc(C#N)c(SC)nc2C)[nH]c1=O,-12,i,-10*,i,i,122*,0.13*
COCC1CCN(C(=O)c2cc(COc3ccccc3SC)on2)C1 (centres undefined),-9,i,i,i,i,nt,nt
COc1ccc(NC(=O)CNc2ccccc2C(C)=O)cc1S(=O)(=O)N1CCOCC1,nt,nt,i,nt,nt,nt,nt
